In general, MIC refers to the lowest concentration that inhibits growth of the organism. High values mean a need for much substance, low ones inhibition by little substance.

The values below come from ChEMBL document CHEMBL3797163, “Tryptic Stability of Synthetic Bactenecin Derivatives Is Determined by the Side Chain Length of Cationic Residues and the Peptide Conformation” (J Med Chem, 2016).

One series deals with Escherichia coli. Put plainly: Antimicrobial activity against Escherichia coli O157:H7 incubated overnight by microdilution method. In kind it is functional. The procedure, abridged:
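Broth microdilution in Mueller-Hinton broth. Peptides were serially diluted twofold in water at 2× final concentration and mixed 1:1 with bacteria in 2× MHB, giving a final inoculum of 2-7 × 10^5 CFU/mL. Plates were incubated overnight at 37 °C. MIC was read as the lowest concentration with no visible growth.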
Background: Broth dilution looks for growth in wells or tubes with falling amounts of substance.

The nature of series [1]: Stability of compound assessed as bovine trypsin mediated degradation at 2 to 5 mM after 2 hrs by HPLC/MS analysis. In kind it is ADME, Bos taurus. Particulars: cattle, isolated protein, 5000 µM. The procedure, abridged: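 Bovine pancreatic trypsin (salt-free) was freshly dissolved at 1 mg per 50 mL in 0.1 M NH4HCO3, pH 8.2, and added to peptide, which was diluted from 2˗5 mM stocks to a final 60 µM. Reactions were shaken at 37 °C and sampled at 2 h and 24 h. Aliquots were quenched with acetic acid/TFA and analysed by RP-HPLC (C18, 220 nm) and direct-injection ESI-MS. No-enzyme samples served as controls.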

A further series concerns Staphylococcus aureus. Put plainly: Antimicrobial activity against Staphylococcus aureus C622 incubated overnight by microdilution method. In kind it is functional. The procedure, abridged:
(§1)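 Broth microdilution in Mueller-Hinton broth. Peptides were serially diluted 2-fold in water at twice the final concentration, then mixed 1:1 with bacteria in 2× MHB to a final 2˗7 × 10^5 CFU/mL. Plates were incubated overnight at 37 °C. MIC was taken as the lowest concentration showing no growth.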

A further series concerns Acinetobacter baumannii. Description: Antimicrobial activity against Acinetobacter baumannii ATCC 17978 incubated overnight by microdilution method. In kind it is functional. The procedure, abridged: as §1
The subject of the next series is Bacillus subtilis. Description: Antimicrobial activity against Bacillus subtilis C626 incubated overnight by microdilution method. In kind it is functional. The procedure, abridged:
as §1

Values after ≈ are worked out from the molar mass of the structure shown. Square brackets hold non-standard residues; d marks the D form. Peptide text beside a SMILES is read from it. Orn = NCCC[C@H](N)C(=O)O; Dab = NCC[C@H](N)C(=O)O

Regarding `NCCC[C@H](NC(=O)[C@H](CCCN)NC(=O)[C@H](Cc1c[nH]c2ccccc12)NC(=O)[C@H](Cc1c[nH]c2ccccc12)NC(=O)[C@H](CCCN)NC(=O)[C@H](Cc1c[nH]c2ccccc12)NC(=O)[C@H](Cc1c[nH]c2ccccc12)NC(=O)[C@H](CCCN)NC(=O)[C@@H](N)CCCN)C(N)=O` (H-[Orn][Orn]WW[Orn]WW[Orn][Orn]-NH2), the MIC with Escherichia coli is 2.5 µM (≈ 3.33 µg/mL); against Staphylococcus aureus, 20 µM (≈ 26.7 µg/mL); against Acinetobacter baumannii, greater than 80 µM; in the series with Bacillus subtilis, 40 µM (≈ 53.3 µg/mL). Besides, the Stability entry in series [1] is on record as “Unstable”.
The corresponding values for `CC[C@H](C)[C@H](NC(=O)[C@H](Cc1c[nH]c2ccccc12)NC(=O)[C@H](CCN)NC(=O)[C@H](Cc1c[nH]c2ccccc12)NC(=O)[C@H](Cc1c[nH]c2ccccc12)NC(=O)[C@H](CCN)NC(=O)[C@@H](N)CCN)C(=O)N[C@@H](CCN)C(=O)N[C@@H](Cc1c[nH]c2ccccc12)C(N)=O` (H-[Dab][Dab]WW[Dab]WI[Dab]W-NH2) are 2.5 µM (≈ 3.19 µg/mL), 2.5 µM (≈ 3.19 µg/mL), 5 µM (≈ 6.38 µg/mL), 10 µM (≈ 12.8 µg/mL) and “Unstable”.
As to `NCC[C@H](NC(=O)[C@H](CCN)NC(=O)[C@H](Cc1c[nH]c2ccccc12)NC(=O)[C@H](Cc1c[nH]c2ccccc12)NC(=O)[C@H](CCN)NC(=O)[C@H](Cc1c[nH]c2ccccc12)NC(=O)[C@H](Cc1c[nH]c2ccccc12)NC(=O)[C@H](CCN)NC(=O)[C@@H](N)CCN)C(N)=O` (H-[Dab][Dab]WW[Dab]WW[Dab][Dab]-NH2), the minimum inhibitory concentration (MIC) against Escherichia coli came to 2.5 µM (≈ 3.16 µg/mL); in the series with Staphylococcus aureus, 5 µM (≈ 6.31 µg/mL); against Acinetobacter baumannii, 80 µM (≈ 101 µg/mL); against Bacillus subtilis it was 20 µM (≈ 25.2 µg/mL). For the same compound, the Stability result in series [1] is recorded as “Stable”.
On to `N=C(N)NCCCC[C@H](NC(=O)[C@H](CCCCNC(=N)N)NC(=O)[C@H](Cc1c[nH]c2ccccc12)NC(=O)[C@@H](Cc1c[nH]c2ccccc12)NC(=O)[C@@H](CCN)NC(=O)[C@@H](Cc1c[nH]c2ccccc12)NC(=O)[C@H](Cc1c[nH]c2ccccc12)NC(=O)[C@@H](CCCCNC(=N)N)NC(=O)[C@@H](N)CCN)C(N)=O`, for which the MIC with Escherichia coli worked out at 2.5 µM (≈ 3.68 µg/mL); with Staphylococcus aureus, 5 µM (≈ 7.36 µg/mL); against Acinetobacter baumannii, 40 µM (≈ 58.9 µg/mL); against Bacillus subtilis it was 40 µM (≈ 58.9 µg/mL). For the same compound, the Stability entry in series [1] is given as “Unstable”.
Take `N=C(N)NCCC[C@@H](NC(=O)[C@@H](CCCNC(=N)N)NC(=O)[C@@H](Cc1c[nH]c2ccccc12)NC(=O)[C@@H](Cc1c[nH]c2ccccc12)NC(=O)[C@@H](CCCCN)NC(=O)[C@@H](Cc1c[nH]c2ccccc12)NC(=O)[C@@H](Cc1c[nH]c2ccccc12)NC(=O)[C@@H](CCCNC(=N)N)NC(=O)[C@H](N)CCCCN)C(N)=O`: the MIC against Escherichia coli was determined as 1.25 µM (≈ 1.86 µg/mL); in the series on Staphylococcus aureus it was 5 µM (≈ 7.43 µg/mL); in the series on Acinetobacter baumannii it was 20 µM (≈ 29.7 µg/mL); in the series with Bacillus subtilis it was 20 µM (≈ 29.7 µg/mL). In series [1], the Stability result is given as “Stable”.
For `N=C(N)NCCC[C@H](NC(=O)[C@H](Cc1c[nH]c2ccccc12)NC(=O)[C@H](Cc1c[nH]c2ccccc12)NC(=O)[C@H](CCCCN)NC(=O)[C@@H](N)CCCNC(=N)N)C(=O)N[C@@H](Cc1c[nH]c2ccccc12)C(=O)N[C@@H](Cc1c[nH]c2ccccc12)C(=O)N[C@@H](CCCCN)C(=O)N[C@@H](CCCCN)C(N)=O` (H-RKWWRWWKK-NH2), the MIC in the series on Escherichia coli was 2.5 µM (≈ 3.65 µg/mL); against Staphylococcus aureus, 10 µM (≈ 14.6 µg/mL); against Acinetobacter baumannii it was greater than 40 µM; against Bacillus subtilis, greater than 40 µM. The Stability entry in series [1] is reported as “Unstable”.
